The EternaBench riboswitch data

Tested on: MS2 coat protein
Assay: apparent Kd, MS2 coat protein; higher = weaker binding; RNA-MaP array; tryptophan 2.4 mM where present
How it was run: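 SNAP-549-labelled MS2 coat protein, doubled from 0.7 or 1.5 nM to 3 µM, was titrated over designs transcribed by stalled E. coli RNA polymerase on Illumina sequencing-chip clusters. Titrations were run without and then with constant ligand in 100 mM Tris-HCl pH 7.5, 80 mM KCl, 4 mM MgCl2, BSA, DTT, yeast tRNA and Tween-20. The apparent Kd is the median of filtered per-cluster fits to green signal normalised to red-channel RNA signal and control-cluster median Fmax.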

[1] = designed as: ON switch for tryptophan, no ligand
[2] = ligand present: tryptophan, designed as: ON switch for tryptophan
[3] = designed as: OFF switch for tryptophan, no ligand
[4] = ligand present: tryptophan, designed as: OFF switch for tryptophan

ACAUGAGGAUCACCCAUGUGCAUGAUGAUCCGAGGACCGGUACGGCCGCCACUCGUCAUGAUGAUCUUUCAUGUUUGUCGCGCGC
apparent Kd [1]: 329 nM | apparent Kd [2]: 429 nM

AGAGCAUUGACGGCCGCCACUCAUGUCACAUGAGGAUCACCCAUGUGAUGGGUGAUAGCCCGGUCGAGGACCGGGUCAAUGCUCA
apparent Kd [1]: 17.2 nM | apparent Kd [2]: 18 nM

AGAUGAGUCACGGCCGCCACUCACUACAGGUUCACCCUUGGUUAACAUGAGGAUCACCCAUGUGGGAGGACCGGGUGAUGAGCAU
apparent Kd [3]: 19.9 nM | apparent Kd [4]: 25.1 nM

AGCAACAAGUCGGCCGCCACUCAUUUAACAUGAGGAUCACCCAUGUGAAUAACAUGGUUGUAAUAGAGGACCGGGACAGUUGCAU
apparent Kd [1]: 119 nM | apparent Kd [2]: 574 nM

AGCCGGAUUACGGCCGCCACUGUAGACGUGACGAAAGUCGCGUCAACAUGAGGAUCACCCAUGUACAGGACCGGGUGGUCGGGCG
apparent Kd [1]: 161 nM | apparent Kd [2]: 27.5 nM

AUAACGAGUGGUGGAUAAUCCUCAUGUAAACGAGGACCGGUACGGCCGCCACUCGAUAACAUGAGGAUCACCCAUGUAAUAAUAA
apparent Kd [3]: 13.2 nM | apparent Kd [4]: 10.3 nM

AUACAUGAGGAUCACCCAUGUGAUGGCCGGCGAGGACCGGUACGGCCGCCACUCGUGAUCCGUCCUGAGAGCAAAGCCCUCAGCA
apparent Kd [1]: 124 nM | apparent Kd [2]: 171 nM

AUGGACGACGAUCUGGGAAAACCAGAUCGACGAGGACCGGUACGGCCGCCACUCGUGUUUAUUUAACAUGAGGAUCACCCAUGUA
apparent Kd [1]: 45.9 nM | apparent Kd [2]: 17.6 nM

AUGUACAUGACGGCCGCCACUACACUGAAAGUGGUCCAGAACAUGAGGAUCACCCAUGUAUCAAGUAGGACCGGGUCAUGUACAU
apparent Kd [3]: 361 nM | apparent Kd [4]: 380 nM

AUUAAGGAUAUGUAGACGGCGGAGAAGAGACGAGGACCGGUACGGCCGCCACUCGUGUUAGUUAACAUGAGGAUCACCCAUGUAA
apparent Kd [1]: 49.7 nM | apparent Kd [2]: 22 nM

AUUCAUGGAAACAUGACAUAGGGAUCCGGUCGAGGACCGGUACGGCCGCCACUCGUUUGGAGGCACAUGAGGAUCACCCAUGUUA
apparent Kd [1]: 82 nM | apparent Kd [2]: 67.5 nM

AUUCAUGGAAACAUGACAUAGGGAUCUAUCCGAGGACCGGUACGGCCGCCACUCGCGUGGAGGCACAUGAGGAUCACCCAUGUUA
apparent Kd [1]: 278 nM | apparent Kd [2]: 432 nM

AUUGUGAAGUCGGCCGCCACUGCAUAGUUUAACCUCUUUUAACAUGAGGAUCACCCAUGUAAUGACAGGACCGGGACAAUAGUAA
apparent Kd [1]: 51.5 nM | apparent Kd [2]: 59.9 nM

CAAAAUAUAACGGCCGCCACUUACUCAUGAGGUAACAACAUGAGGAUCACCCAUGUUUGAGGAUCAAGGACCGGGUUAUAUUUUG
apparent Kd [1]: 30.7 nM | apparent Kd [2]: 17 nM

CAUCCUAGUACAUGAGGAUCACCCAUGUAUCGAGGACCGGUACGGCCGCCACUCGAAUGGCGGAUCGUUAAUCCUCUAGGAUGGA
apparent Kd [3]: 10 nM | apparent Kd [4]: 13.5 nM

CCUCAUGAACAUGAGGAUCACCCAUGUACACGAGGACCGGUACGGCCGCCACUCGAAUAAGCUAAAUAUAAAUAAUAAUAAUAGC
apparent Kd [3]: 16.9 nM | apparent Kd [4]: 37.6 nM

CUAAAUAUAUCGGCCGCCACUUACUCAUGAGGUAACAACAUGAGGAUCACCCAUGUUUGAGGAUCAAGGACCGGGAUAUAUUUAG
apparent Kd [1]: 27.8 nM | apparent Kd [2]: 19 nM

CUACAUUUGUAGAAACCGGUCAACAAUAAUCGAGGACCGGUACGGCCGCCACUCGAUGUGAAAUCACAUGAGGAUCACCCAUGUA
apparent Kd [1]: 18 nM | apparent Kd [2]: 18.1 nM

CUAUAAGUACCGGUCCUCAGAUCCUCAUGACGAGGACCGGUACGGCCGCCACUCGAAACAUGAGGAUCACCCAUGUAAUAAUAAU
apparent Kd [3]: 18.3 nM | apparent Kd [4]: 18.6 nM

CUCAUCCACGCGGCCGCCACUAUAUUGUGGUGCGUAUGUGUCGUAAUACAUGAGGAUCACCCAUGUAGGACCGGGCGUGGAUGAG
apparent Kd [3]: 10.8 nM | apparent Kd [4]: 20.4 nM

CUGUACAUCUCGGCCGCCACUGCUGACAUGGGAGUCACCCAUGUCCACAUGAGGAUCACCCAUGUCAGGACCGGGAGGUGUGCAG
apparent Kd [1]: 49.8 nM | apparent Kd [2]: 255 nM

GAUAUAUAGGCGGCCGCCACUGAUUUUCAUAUAUAUAUAACAUGAGGAUCACCCAUGUAGAUAUACAGGACCGGGCCUAUAUAUU
apparent Kd [1]: 14.5 nM | apparent Kd [2]: 13.4 nM

GAUCGAAAUAACGUCUAGGAAAACUAGACGCGAGGACCGGUACGGCCGCCACUCGGGUGGCACAUGAGGAUCACCCAUGUAGAUC
apparent Kd [3]: 78.7 nM | apparent Kd [4]: 105 nM

GCAUCCUAGUCGGCCGCCACUACAACAUGAGGAUCACCCAUGUGUGGGAGAUCCGUCCUACGAAGUAGGACCGGGACUAGGAUGC
apparent Kd [1]: 272 nM | apparent Kd [2]: 444 nM

GGAUAGGACACGGCCGCCACUGCGCUAGGAUACUAGAACAUUUCCUCACAUGAGGAUCACCCAUGUAGGACCGGGUGUCCUAUCG
apparent Kd [3]: 49.6 nM | apparent Kd [4]: 152 nM

GGAUGCGGCACGGCCGCCACUGCGGUGGUGUGACAUGAGGAUCACCCAUGUUGUCAUGCGGCCCUUAGGACCGGGUGGCGUGUCC
apparent Kd [3]: 46.4 nM | apparent Kd [4]: 47 nM

GGCACAUAGUCGGCCGCCACUAGUGGGAAAUGGGAGAACAUGAGGAUCACCCAUGUAUUAUAGCCUAGGACCGGGACUAUGUGCC
apparent Kd [3]: 74.8 nM | apparent Kd [4]: 105 nM

GGCCAUGGAAACAUGGCGGCGGCGUAUGCGCGAGGACCGGUACGGCCGCCACUCGGGCGACAUGAGGAUCACCCAUGUUCCUCAU
apparent Kd [3]: 182 nM | apparent Kd [4]: 478 nM

GGCGCUGCGUCGGCCGCCACUAGUGGGUAAUGGGUGUACAUGAGGAUCACCCAUGUAUUUUGGCCUAGGACCGGGACGUGGCGCC
apparent Kd [3]: 453 nM | apparent Kd [4]: 503 nM

GGGUACAUCGCGGCCGCCACUUAUGUAAAUACAUGAGGAUCACCCAUGUCGAUGGAGACAUCGGAAAGGACCGGGUGAUGUACCG
apparent Kd [1]: 198 nM | apparent Kd [2]: 47.5 nM

GGUUACUCUACGGCCGCCACUGAUUAUUUAUAAUCCUGUACAUAAACAUGAGGAUCACCCAUGUACAGGACCGGGUAGUGUAACC
apparent Kd [1]: 33.8 nM | apparent Kd [2]: 29.4 nM

GGUUACUCUACGGCCGCCACUGUUAAAUAAUAAACCUGUACAUAAACAUGAGGAUCACCCAUGUACAGGACCGGGUAGUGUAACC
apparent Kd [1]: 32.1 nM | apparent Kd [2]: 16.1 nM

GUAGCGACGGCGGCCGCCACUCACAGGUGAGGGUAGACCAACCUUCACAUGAGGAUCACCCAUGUGAGGACCGGGCUGUCGCUAC
apparent Kd [3]: 90.9 nM | apparent Kd [4]: 146 nM

UAAUCCGGUCCUCGAUAGGUGAUCCUCUAACGAGGACCGGUACGGCCGCCACUCGAUAACAUGAGGAUCACCCAUGUAAUAAUAA
apparent Kd [3]: 44 nM | apparent Kd [4]: 33.8 nM

UCGUUUUAGUCGGCCGCCACUGUGAGCAUGGUUAACAUGAGGAUCACCCAUGUCCCGUACUAUAACAGGACCGGGACGUAGUUGC
apparent Kd [1]: 93 nM | apparent Kd [2]: 22.8 nM

UCUGCCGCGGCUCCGAUCCUCCUGUAGUUCCGAGGACCGGUACGGCCGCCACUCGUAGCACAUGAGGAUCACCCAUGUCUUGCGG
apparent Kd [3]: 9.45 nM | apparent Kd [4]: 11.2 nM

UGUACCAUGUCGGCCGCCACUCAUGAUAAACAUGAGGAUCACCCAUGUGGCGUCAAAGACGCUAUGAGGACCGGGACAUGGUACU
apparent Kd [1]: 13.2 nM | apparent Kd [2]: 10.6 nM

UGUAUUGGAAACAGUACUAGUGAUCCGGUCCGAGGACCGGUACGGCCGCCACUCGAAAUUAAUAAACAUGAGGAUCACCCAUGUA
apparent Kd [3]: 14.8 nM | apparent Kd [4]: 34.2 nM

UGUCAGCGAAAGUUGACAUGUCUUACCGGUCGAGGACCGGUACGGCCGCCACUCGAUCUCUCGCACAUGAGGAUCACCCAUGUCG
apparent Kd [1]: 12.7 nM | apparent Kd [2]: 11.2 nM

UUAUAAGUACCGGUCCUCAGAUCCUCAUGACGAGGACCGGUACGGCCGCCACUCGAAACAUGAGGAUCACCCAUGUAAUAAUACU
apparent Kd [3]: 26.4 nM | apparent Kd [4]: 20.2 nM

UUAUGCAGGUCGGCCGCCACUACACACAUGAGGAUCACCCAUGUAGUUACUGGGUGAAGUGGCAGUAGGACCGGGACCUGCAUAC
apparent Kd [1]: 553 nM | apparent Kd [2]: 316 nM

UUCUACGACGAUCUGGGAAAACCAGAUCGACGAGGACCGGUACGGCCGCCACUCGUGUUUCUUUAACAUGAGGAUCACCCAUGUA
apparent Kd [1]: 20.5 nM | apparent Kd [2]: 14.5 nM
